TRPML3 ag: activates the human TRPML3 channel; Q8TDD5; HEK293 TRPML3-YFP, Fluo-8 calcium fluorescence; 100% = the carbachol control signal; activation, % at 3 µM; 220,000 compounds, 0.29% hits;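 active means activation above its plate's cutoff, the mean activation of the plate's test wells plus 3 SD, cut at about 12% in these data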
Target sequence (Q8TDD5 whole entry, looked up): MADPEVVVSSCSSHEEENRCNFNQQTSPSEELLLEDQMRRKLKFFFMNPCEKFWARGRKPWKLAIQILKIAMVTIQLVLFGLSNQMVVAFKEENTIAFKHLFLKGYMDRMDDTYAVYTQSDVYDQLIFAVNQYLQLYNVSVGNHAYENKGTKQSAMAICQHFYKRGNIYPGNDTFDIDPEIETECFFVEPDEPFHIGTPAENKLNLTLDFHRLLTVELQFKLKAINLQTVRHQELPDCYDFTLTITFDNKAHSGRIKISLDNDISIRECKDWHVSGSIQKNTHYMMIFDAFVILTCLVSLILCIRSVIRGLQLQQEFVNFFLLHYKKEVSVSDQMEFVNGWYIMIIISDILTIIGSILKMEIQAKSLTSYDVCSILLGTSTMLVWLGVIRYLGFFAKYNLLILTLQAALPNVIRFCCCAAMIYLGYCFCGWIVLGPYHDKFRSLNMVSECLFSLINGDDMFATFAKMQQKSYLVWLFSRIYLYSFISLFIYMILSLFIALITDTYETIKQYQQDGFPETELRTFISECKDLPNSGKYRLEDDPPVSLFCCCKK
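Test system – HEK293 line with stable expression of human TRPML3-YFP channel · Control set – carbachol 87 µM final as high control (100%), DMSO as low control (0%) · Signal – Fluo-8 calcium dye fluorescence, ex 470-495, em 515-575 nm · Incubation – 1-h 37 °C dye load, 5-s basal, 120-s post-compound reads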
zfTRPN1 agonist: activates the zebrafish TRPN1 channel | 220,000 compounds, 0.18% hits | HEK293 zebrafish TRPN1-YFP, Fluo-8 calcium fluorescence; 100% = response to 87 µM carbachol | AID 1424 | activation, % at 3 µM;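 active means activation above its plate's cutoff, the mean activation of test wells on that plate plus 3 SD, cut at about 19% in these data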
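Material: zebrafish TRPN1-YFP in HEK293 cells; Doses: single test compound dose, 3 µM nominal, 0.3% DMSO; Timing: dye loading 1 h at 37 °C, then 30 min room temperature; Technique: intracellular calcium fluorescence with Fluo-8; Benchmarks: high carbachol 87 µM, low DMSO alone.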
CRFBP-R2 agonist: agonists of human CRF-binding protein/CRF-R2 receptor complex | HEK293 CRF-R2/CRF-BP, calcium dye fluorescence (FLIPR); percent of saturating CRF peptide response | activation, % at 13.2 µM | 350,000 compounds, 0.46% hits | AID 588473;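 active means activation of at least 50%, plus an integration ratio under a set limit after plate pattern correction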
CRFBP-R2 block: blocks CRF-induced signaling of the CRF-BP/CRF-R2 complex | AID 588475 | HEK293 CRF-R2/CRF-BP, CRF-induced calcium fluorescence | 350,000 compounds, 0.59% hits | inhibition, % at 11.8 µM;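 active means inhibition of the ligand-induced calcium signal above about 50% at the single tested concentration, limit read from the data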
Of the large screens only hits and unclear results are named; the others gave an inactive call. An excerpt weighted towards active compounds, which were near 1.2% of everything screened.

COC(=O)c1cc(C#N)c(NCc2ccccc2)nc1C	CRFBP-R2 block 54
Fc1ccc(Br)cc1C1C=C(c2cccnc2)Nc2ncnn21 (stereo not given)	CRFBP-R2 agonist 53
O=C(COC(=O)CSc1cc(Cl)ccc1Cl)NCc1ccc2c(c1)OCO2	CRFBP-R2 agonist 52
CC(=O)N(C)c1ccc(N=NC2C(=O)N(C(N)=S)N=C2C)cc1 (stereo not given)	CRFBP-R2 block 51 (no result: TRPML3 ag, zfTRPN1 agonist)
COc1ccc(CCNc2nc3ccccc3n3nnnc23)cc1OC	none
CCOc1ccc(C2/C(=C(\O)c3ccc4c(c3)OCCO4)C(=O)C(=O)N2CCCN2CCOCC2)cc1 (stereo not given)	CRFBP-R2 block 55 (no result: TRPML3 ag, zfTRPN1 agonist)
CCN1CCSc2ccc(C(=O)NCc3ccccc3C)cc21	none (no result: TRPML3 ag, zfTRPN1 agonist)
CC1CC(C)CN(S(=O)(=O)N2CCCC(C(=O)NCCc3ccccc3)C2)C1 (stereo not given)	none (no result: TRPML3 ag, zfTRPN1 agonist)
CC(=O)N(C(C)=O)c1cccc(N(Cc2ccccc2)Cc2ccccc2)c1	CRFBP-R2 block 54 (no result: TRPML3 ag, zfTRPN1 agonist)
Cc1nc2cc(C(=O)NCc3ccc4c(c3)OCO4)ccc2n1-c1ccc(Br)cc1	CRFBP-R2 block 65
Cc1cc(C)c(NC(=O)CN(C)S(=O)(=O)c2ccc3c(c2)n(C)c(=O)c(=O)n3C)c(C)c1	none (no result: TRPML3 ag, zfTRPN1 agonist)
CCOc1ccc(CN2CCNC(=O)C2CC(=O)N(C)CC2CCOCC2)cc1 (stereo not given)	none (no result: TRPML3 ag, zfTRPN1 agonist)
Brc1ccc(C2=CC(c3cccs3)n3ncnc3N2)cc1 (stereo not given)	CRFBP-R2 agonist 318
Cc1cc2nc3c(=O)n(CCc4ccccc4)c(=O)[nH]c3nc2cc1N	zfTRPN1 agonist 51, CRFBP-R2 agonist 152
CC(C)n1cc(/C=C/c2cc[n+](C)cc2)c2ccccc21	CRFBP-R2 agonist 58 (no result: TRPML3 ag, zfTRPN1 agonist)
c1ccc(Nc2ccccc2Nc2ccccn2)nc1	TRPML3 ag 68, zfTRPN1 agonist 88
FC(F)(F)c1nc2ccccc2n1CCNc1nc(CN2CCCCC2)cs1	none (no result: TRPML3 ag, zfTRPN1 agonist)
COc1ccc(OCC(=O)Nc2nonc2NC(=O)COc2ccc(OC)cc2)cc1	none
CC1=NN(C(=O)c2csc(C)c2)C(O)(C(F)(F)F)C1 (stereo not given)	none
O=C(CCC(=O)c1cccs1)NCc1cccnc1	none
CCOC(=O)N1CCN(CC(O)c2ccc3c(c2)CCN3)CC1 (stereo not given)	none
CCCCN1C(=O)/C(=C/C=C2\SCCN2C)SC1=S	CRFBP-R2 agonist 81
COC(=O)CSC1=NS(=O)(=O)c2ccccc21	CRFBP-R2 block 92
O=C(CSc1nc2ncc(Br)cc2[nH]1)c1cccc([N+](=O)[O-])c1	none
COC(=O)C1=NN(C(=O)c2ccc(C)cc2)C(O)(c2ccc(Cl)cc2)C1 (stereo not given)	CRFBP-R2 agonist 86
CCOC(=O)Cc1csc(NC(=O)CSc2nnc(-c3ccncc3)o2)n1	CRFBP-R2 agonist 121
CCN1CCN(CC(=O)N2N=CCC2c2ccccc2)CC1 (stereo not given)	CRFBP-R2 block 70
COc1ccc(/C=C2\Oc3cc(OC(=O)N4CCOCC4)ccc3C2=O)cc1	none
Nc1ccc2c(c1)Cc1cc([N+](=O)[O-])ccc1-2	TRPML3 ag 15, CRFBP-R2 agonist 111
C=CCn1cc(/C=C/c2cc[n+](C)cc2)c2ccccc21	CRFBP-R2 agonist 77 (no result: TRPML3 ag, zfTRPN1 agonist)
COc1ccc(/C=N/n2c(-c3n[nH]c4c3CCC4)n[nH]c2=S)cc1	CRFBP-R2 block 100
O=c1c2ccccc2nc(-c2ccc(Cl)c(Cl)c2)n1O	CRFBP-R2 agonist 55
COc1ccc2nc(-c3ccc(N)cc3)[nH]c2c1	none
CCN(C[C@H]1N[C@@](Cc2ccccc2)(C(=O)OC)[C@H]2C(=O)N(Cc3ccccc3)C(=O)[C@@H]12)C(=O)C1CCCCC1	CRFBP-R2 agonist 110 (no result: TRPML3 ag, zfTRPN1 agonist)
CN(CC(=O)NC1CCN(Cc2ccccc2)CC1)S(=O)(=O)c1ccc(Br)s1	none (no result: TRPML3 ag, zfTRPN1 agonist)
Cc1cc(C)cc(N2CC(O)=C(c3nc4ccccc4c(=O)[nH]3)C2=N)c1	none
COC(=O)c1ccc(OCC(O)CN2C(=O)c3ccccc3S2(=O)=O)cc1 (stereo not given)	CRFBP-R2 block 58
Nc1cc(=O)n(Cc2ccccc2)c(=O)n1-c1ccc(Cl)cc1	none
Cc1ccc(Cl)cc1NC(=O)COc1ccccc1	none (no result: TRPML3 ag, zfTRPN1 agonist)
CCN1CCSc2ccc(C(=O)NCc3ccccc3F)cc21	CRFBP-R2 agonist 280 (no result: TRPML3 ag, zfTRPN1 agonist)
COc1ccccc1S(=O)(=O)Cc1ccc(C(=O)NCc2ccccc2)o1	CRFBP-R2 block 55 (no result: TRPML3 ag, zfTRPN1 agonist)
Cc1ccc(Sc2ccc(CO)cc2[N+](=O)[O-])cc1	CRFBP-R2 block 51
CC(=O)c1cc(C#N)c(N(C)Cc2ccccc2)nc1C	none
Cc1ccc(S(=O)(=O)c2nnn3c2nc(N2CCCCC2)c2ccccc23)cc1	CRFBP-R2 block 51
Cn1c(=O)cc2c3c(c(N4CCCCC4)ccc31)C(=O)c1ccccc1-2	none
COC(=O)C1=NN(C(=O)c2cccc(Cl)c2)C(O)(C(C)(C)C)C1 (stereo not given)	CRFBP-R2 agonist 89
N#Cc1ccc(CCc2ccccc2)[nH]c1=O	none (no result: TRPML3 ag, zfTRPN1 agonist)
COc1ccccc1N(C)S(=O)(=O)c1ccc(C(=O)N(CC(N)=O)C(C)C)cc1	none
CCOC(=O)c1sc(=S)n(C)c1NC(=O)c1ccc(OC)cc1	none
Cc1n[nH]c(C)c1N=Nc1cc(Cl)ccc1Cl	none
O=C1C(=O)N(Cc2cccnc2)C(c2cccc(O)c2)/C1=C(\O)c1ccc2c(c1)OCCO2 (stereo not given)	none (no result: TRPML3 ag, zfTRPN1 agonist)
COc1ccc(/C(C)=N/NC(=O)CNC(=O)c2ccco2)cc1	none (no result: TRPML3 ag, zfTRPN1 agonist)
O=C(OCC(=O)N1N=C(c2ccc(Cl)cc2)CC1c1ccco1)c1ccco1 (stereo not given)	CRFBP-R2 agonist 240
Nc1ccc2nc3c(=O)n(C4CCCCC4)c(=O)[nH]c3nc2c1	TRPML3 ag 43, zfTRPN1 agonist 79, CRFBP-R2 agonist 167
COC(=O)c1cc(C#N)c(N(C)Cc2ccccc2)nc1C	CRFBP-R2 block 62
CCN1CCc2c(sc(NC(=O)c3ccc(S(=O)(=O)N4CCOCC4)cc3)c2C(N)=O)C1	none
CCCN1CCc2c(sc(NC(=O)c3ccc(S(=O)(=O)N4CCCC4)cc3)c2C(N)=O)C1	CRFBP-R2 agonist 62 (no result: TRPML3 ag, zfTRPN1 agonist)
c1ccc(CNc2ccccn2)cc1	none (no result: TRPML3 ag, zfTRPN1 agonist)

Source: PubChem
